The entries come from a sample that favours hits as a whole.
KDM4C inh – KDM4C (human) demethylase inhibition | 96,000 tested, 0.15% active | Q9H3R0 | inhibition, % at 12.5 µM | GST-KDM4C 2-372, H3K9me3 peptide, LANCE TR-FRET;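 active = mean replicate inhibition above about 25%, with at least 55% of replicates also reaching it, limit read from the data, passing the limit was not always enough; inconclusive = only one of those two conditions met; inactive = neither condition met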
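System – N-terminal GST-fused human GASC-1 (KDM4C) fragment, residues 2-372 · Input – enzyme final amount 10 nM · Technique – LANCE TR-FRET, Eu antibody, ULight-streptavidin, EDTA, ex 340 nm, em 618/671 nm · Medium – HEPES buffer, pH 7.5, plus ascorbate · Incubation – enzyme reaction 30 min, then detection 60 min, both room temperature · Reagent – H3K9me3 peptide with Fe(II)/2OG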
T cruzi growth-1 – T. cruzi proliferation inhibition; T. cruzi beta-gal in NIH3T3, GalScreen luminescence, 90 h; AID 624255; inhibition, % at 8.34 µM; 77,000 tested, 5.9% active;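 active = mean inhibition above about 93%, with at least 55% of replicates each passing it, limit read from the data, passing the limit was not always enough; inconclusive = only one of those two conditions holds; inactive = neither condition holds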
IDH1 R132H inh – inhibitors of human IDH1 R132H; O75874; IDH1 R132H reductase, diaphorase/resazurin fluorescence, 60 min; inhibition, % at 10 µM; 70,000 tested, 0.18% active; in the data active = inhibition above about 34%; inconclusive = no clear call, values can overlap the other calls; inactive = below about 11%
Target sequence (O75874 whole entry R132H): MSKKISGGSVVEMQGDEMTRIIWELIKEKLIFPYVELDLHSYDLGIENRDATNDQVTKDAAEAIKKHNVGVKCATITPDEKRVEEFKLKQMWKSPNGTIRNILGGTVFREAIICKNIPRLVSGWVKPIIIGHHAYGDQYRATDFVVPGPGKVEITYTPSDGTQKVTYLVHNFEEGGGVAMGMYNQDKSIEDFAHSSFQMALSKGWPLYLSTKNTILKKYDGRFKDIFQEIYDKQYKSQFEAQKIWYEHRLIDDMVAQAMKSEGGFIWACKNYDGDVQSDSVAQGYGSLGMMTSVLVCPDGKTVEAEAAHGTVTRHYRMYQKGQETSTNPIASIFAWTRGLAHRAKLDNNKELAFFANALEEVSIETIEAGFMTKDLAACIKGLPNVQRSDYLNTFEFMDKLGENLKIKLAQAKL
T cruzi growth-2 – blocks T. cruzi growth in NIH3T3 host cells. inhibition, % at 8.35 µM. 5,600 tested, 72% active. shares compounds with T cruzi growth-1. AID 651739. T. cruzi beta-gal in NIH3T3, GalScreen luminescence, 90 h;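 active = mean replicate inhibition above about 95% and at least 55% of replicates individually reaching it, limit read from the data; inconclusive = only one of the two criteria is met; inactive = neither criterion is met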
T cruzi growth-3 – Trypanosoma cruzi proliferation inhibition. shares compounds with T cruzi growth-1. T. cruzi beta-gal in NIH3T3, GalScreen luminescence, 90 h. 5,600 tested, 21% active. inhibition, % at 2.09 µM;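 active = mean inhibition above about 95%, with at least 55% of replicates also reaching it, limit read from the data; inconclusive = meets just one of the two conditions; inactive = meets neither condition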
3T3 cytotox – cytotoxicity in mouse NIH/3T3 fibroblasts. shares compounds with T cruzi growth-1. NIH/3T3 viability, CellTiter-Glo ATP luminescence, 90 h. cytotoxicity (signal decrease), % at 8.35 µM. 5,600 tested, 14% active. AID 651742;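 active = mean signal decrease across replicates above about 35% based on untreated-well scatter, with enough replicates individually passing, limit read from the data; inconclusive = no rule stated though some were filed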
3T3 cytotox 2 – NIH/3T3 (mouse) viability loss | shares compounds with T cruzi growth-1 | NIH/3T3 viability, CellTiter-Glo ATP luminescence, 90 h | inhibition, % at 24.9 µM | 5,600 tested, 56% active;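 active = mean loss of cell viability signal at or above a set limit, and enough replicates individually reaching it; inconclusive = meets only the mean limit or only the replicate share; inactive = meets neither condition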
Numbers stand for hits; . = inactive; ? = inconclusive; / = no result shown; + = active, no number.

SMILES	KDM4C inh	T cruzi growth-1	IDH1 R132H inh	T cruzi growth-2	T cruzi growth-3	3T3 cytotox	3T3 cytotox 2
C[C@@H]1CN([C@@H](C)CO)C(=O)c2cccc(NC(=O)NC3CCCCC3)c2O[C@H]1CN(C)Cc1ccc(Cl)c(Cl)c1	.	?	/	107	.	.	70
C[C@@H]1CN([C@@H](C)CO)C(=O)c2cccc(NC(=O)Nc3ccc4c(c3)OCO4)c2O[C@@H]1CN(C)Cc1ccc(C(=O)Nc2ccccc2N)cc1	.	.	.	/	/	/	/
O=C(CSc1n[nH]c(-c2ccc(Cl)cc2Cl)n1)Nc1ccc(I)cc1	/	/	.	/	/	/	/
C[C@@H]1CCCCO[C@H](CN(C)C(=O)Cc2ccccc2)[C@H](C)CN([C@@H](C)CO)C(=O)c2cc(NC(=O)Nc3cccc4ccccc34)ccc2O1	.	101	/	105	.	.	.
CO[C@@H]1CN(C)C(=O)c2cc(NC(=O)c3ccccc3F)ccc2OC[C@@H](C)N(CC2CC2)C[C@@H]1C	.	/	.	/	/	/	/
CN(C)C(=O)c1cccc(-c2ccc3c(c2)[C@@H]2[C@@H](CCN2S(=O)(=O)c2ccccc2)[C@@H](CO)N3)c1	.	108	/	104	?	.	.
O=C(NO)c1cccc(C(=O)N/N=C/c2ccc([N+](=O)[O-])c(O)c2)c1	/	/	.	/	/	/	/
CC(C)CC#Cc1cnc2c(c1)C(=O)N([C@H](C)CO)C[C@@H](C)[C@@H](CN(C)S(=O)(=O)c1ccccc1)O2	.	.	.	/	/	/	/
C[C@@H]1CN([C@@H](C)CO)S(=O)(=O)c2ccc(C#CCN(C)C)cc2O[C@H]1CN(C)Cc1ccc2c(c1)OCO2	.	111	.	102	.	45	104
C[C@@H]1CN([C@@H](C)CO)S(=O)(=O)c2ccc(C#Cc3ccccc3)cc2O[C@H]1CN(C)S(=O)(=O)c1cn(C)cn1	.	.	.	/	/	/	/
C[C@@H]1CCCCO[C@@H](CN(C)Cc2ccccc2)[C@@H](C)CN([C@H](C)CO)C(=O)c2cc(NS(=O)(=O)c3ccccc3)ccc2O1	.	.	.	/	/	/	/
Cn1c(SCC(=O)Nc2c(F)cc(F)cc2Br)nnc1-c1ccco1	/	/	.	/	/	/	/
N#C[C@H]1[C@H](c2ccc(-c3ccccc3)cc2)[C@H](CO)N1C(=O)Cc1ccncc1	.	102	/	110	.	.	?
Fc1ccc(N(Cc2nc3ccccc3[nH]2)Cc2nc3ccccc3[nH]2)cc1	/	/	.	/	/	/	/
COc1cccc(NC(=O)/C=C/c2ccc(Cl)cc2)c1	/	/	.	/	/	/	/
C=CCNC(=O)CSc1nnc(-c2ccc3nonc3c2)n1C	/	/	.	/	/	/	/
O=C([C@H]1N[C@H]2c3ccc(/C=C/c4ccccc4)c(=O)n3C[C@H]2[C@@H]1CO)N1CCCCC1	.	+	/	.	.	.	.
C[C@H]1CCCCO[C@H](CN(C)C(=O)Cc2ccccc2)[C@@H](C)CN([C@@H](C)CO)C(=O)c2cc(NC(=O)NC3CCCCC3)ccc2O1	.	.	.	/	/	/	/
O=C(O)CCNS(=O)(=O)c1cccc(F)c1	/	/	.	/	/	/	/
COc1ccccc1C#Cc1ccc2c(c1)O[C@@H](CN(C)Cc1ccccc1)[C@H](C)CN([C@H](C)CO)S2(=O)=O	.	118.2	.	?	111.9	45.3	106.0
CC(C)CC#Cc1ccc2c(c1)O[C@@H](CN(C)C(=O)Cc1ccccc1)[C@H](C)CN([C@@H](C)CO)S2(=O)=O	.	129	.	97	103	.	104
Cc1ccc(OCC(=O)Nc2ccc3oc(-c4ccccc4C)nc3c2)cc1C	/	/	.	/	/	/	/
O=C(C[C@@H]1CC[C@@H]2[C@H](COC[C@H](O)CN2S(=O)(=O)c2cccc(Cl)c2)O1)Nc1ccc(-c2ccccc2)cc1	.	110	/	.	111	36	75
O=C(NCC1CC1)[C@H]1[C@H](CO)[C@H]2Cn3c(ccc(-c4ccccc4)c3=O)[C@H]2N1Cc1cocn1	.	98	/	.	.	.	.
C[C@H]1CN([C@@H](C)CO)S(=O)(=O)c2ccc(/C=C/c3ccccc3)cc2O[C@H]1CN(C)C(=O)c1ccncc1	.	105.8	.	108.9	.	43.6	70.3
SMILES	KDM4C inh	T cruzi growth-1	IDH1 R132H inh	T cruzi growth-2	T cruzi growth-3	3T3 cytotox	3T3 cytotox 2
C[C@H]1CN([C@@H](C)CO)C(=O)c2cc(NC(=O)NC3CCCCC3)ccc2O[C@@H]1CN(C)Cc1ccc(-c2ccccc2)cc1	.	.	.	/	/	/	/
CCCn1nnc(NC(=O)COc2ccc(Br)cc2)n1	/	/	.	/	/	/	/
O=C(CCS(=O)(=O)c1nc(-c2ccccc2)cc(C(F)(F)F)n1)Nc1ccc(Cl)cc1Cl	/	/	.	/	/	/	/
Cc1ccc(C(=O)NC(=O)CSc2n[nH]c(N)n2)cc1	/	/	.	/	/	/	/
O=C(CSc1ncnc2sc3c(c12)CCC3)Nc1cccc(-c2nc3ccccc3s2)c1	/	/	.	/	/	/	/
C[C@@H]1CCCCO[C@@H](CN(C)Cc2ccc(C(F)(F)F)cc2)[C@@H](C)CN([C@H](C)CO)C(=O)c2cc(NS(=O)(=O)c3cccs3)ccc2O1	.	.	/	/	/	/	/
Cc1cc(Cl)c(S(=O)(=O)N2CCc3ccccc32)cc1OCC(N)=O	/	/	.	/	/	/	/
C[C@H](CO)N1C[C@H](C)[C@H](CN(C)Cc2cncnc2)Oc2cc(C3=CCCC3)ccc2S1(=O)=O	.	.	/	/	/	/	/
Cc1nn(C)c(C)c1CNC(=O)c1cnn2c1NC(c1ccc(Br)cc1)CC2C(F)(F)F (stereo unspecified)	/	/	.	/	/	/	/
C[C@@H]1CCCCO[C@@H](CN(C)Cc2ccc(C(=O)O)cc2)[C@@H](C)CN([C@@H](C)CO)C(=O)c2cc(NC(=O)Nc3cccc4ccccc34)ccc2O1	.	.	.	/	/	/	/
O=C(CSc1ncnc2sc3c(c12)CCC3)Nc1ccc(Cl)cc1	/	/	.	/	/	/	/
O=C(Nc1ccccc1-c1nc2ccccc2s1)c1ccc(-c2ccccc2[N+](=O)[O-])o1	/	/	.	/	/	/	/
COc1ccccc1-c1ccc([C@H]2[C@@H](CO)N(C(=O)C3CCCCC3)[C@H]2C#N)cc1	.	.	.	/	/	/	/
COc1ccccc1C(=O)CSc1nnc(-c2ccccc2Cl)n1-c1ccccc1	/	/	.	/	/	/	/
C[C@@H]1CN([C@H](C)CO)S(=O)(=O)c2ccc(C#CCN(C)C)cc2O[C@@H]1CN(C)Cc1ccc2c(c1)OCO2	.	.	.	/	/	/	/
O=C(COc1ccc(N2CC(C(=O)O)CC2=O)cc1)Nc1ccc(Cl)c(Cl)c1 (stereo unspecified)	/	/	.	/	/	/	/
C[C@H](CO)N1C[C@H](C)[C@@H](CN(C)Cc2ccc(Cl)c(Cl)c2)Oc2ccc(NS(=O)(=O)c3ccc(Cl)cc3)cc2CC1=O	.	.	.	/	/	/	/
C[C@H](CO)N1C[C@H](C)[C@H](CN(C)Cc2ccccc2)Oc2cc(C3=CCCC3)ccc2S1(=O)=O	.	108.0	.	107.6	.	.	105.0

Screens from PubChem BioAssay.
